Results taken from ChEMBL document CHEMBL1914393, “Chemical scaffolds with structural similarities to siderophores of nonribosomal peptide-polyketide origin as novel antimicrobials against Mycobacterium tuberculosis and Yersinia pestis” (Bioorg Med Chem Lett, 2011).
Values after ≈ are worked out from the molar mass of the structure shown. Active and inactive are the calls of the source.

Legend:
[1] = test system: Mycobacterium tuberculosis; assay: Antimicrobial activity against Mycobacterium tuberculosis H37Rv in GASTD medium supplemented with 100 uM FeCl3 after 10 days by spectrophotometric analysis; format: functional, organism-based; details: 240 h
Summary of the method: (§1)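 Virulent H37Rv, twofold microdilution in iron-limiting GASTD or GASTD plus 100 μM FeCl3, started at OD600 0.001 from deferrated stocks. Compounds were added in DMSO (0.5% final) up to 500 μM or the solubility limit. Cultures sat stationary for 10 days at 37 °C, read at OD600. IC50 from sigmoidal fits to triplicates; MIC90 is the lowest concentration giving ≥90% inhibition versus DMSO controls. Ratios are +Fe/GASTD.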

[2] = test system: Mycobacterium tuberculosis; assay: Bactericidal activity against Mycobacterium tuberculosis H37Rv in GASTD medium at 2 times MIC after 30 days by colony counting; format: functional, organism-based
Summary of the method: (§2)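 Duplicate GASTD cultures were treated and incubated as in the growth assay (37 °C, 10 days), then serial 10-fold dilutions were plated on Middlebrook 7H11. Colonies were counted after 30 days at 37 °C and reported as CFU/mL. Bactericidal was defined as >99% killing relative to inoculum.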

[3] = test system: Mycobacterium tuberculosis; assay: Antimicrobial activity against Mycobacterium tuberculosis H37Rv in GASTD medium after 10 days by spectrophotometric analysis; format: functional, organism-based; details: 240 h; summary of the method: as §1
[4] = test system: Yersinia pestis; assay: Ratio of MIC90 for Yersinia pestis KIM6-2082.1+ in PMHD medium supplemented with 100 uM FeCl3 to IC50 for Yersinia pestis KIM6-2082.1+ in Fe-deficient PMHD medium; format: functional
[5] = test system: Yersinia pestis; assay: Bactericidal activity against Yersinia pestis KIM6-2082.1+ in PMHD medium at MIC after 3 days by colony counting; format: functional, organism-based
[6] = test system: Mycobacterium tuberculosis; assay: Ratio of IC50 for Mycobacterium tuberculosis H37Rv in GASTD medium supplemented with 100 uM FeCl3 to IC50 for Mycobacterium tuberculosis H37Rv in Fe-deficient GASTD medium; format: functional; summary of the method: as §1
[7] = test system: Yersinia pestis; assay: Ratio of IC50 for Yersinia pestis KIM6-2082.1+ in PMHD medium supplemented with 100 uM FeCl3 to IC50 for Yersinia pestis KIM6-2082.1+ in Fe-deficient PMHD medium; format: functional
[8] = test system: Mycobacterium tuberculosis; assay: Ratio of MIC90 for Mycobacterium tuberculosis H37Rv in GASTD medium supplemented with 100 uM FeCl3 to MIC90 for Mycobacterium tuberculosis H37Rv in Fe-deficient GASTD medium; format: functional; summary of the method: as §1
[9] = test system: Yersinia pestis; assay: Antimicrobial activity against Yersinia pestis KIM6-2082.1+ in PMHD medium supplemented with 100 uM FeCl3 after 26 hrs by spectrophotometric analysis; format: functional, organism-based
[10] = test system: Yersinia pestis; assay: Antimicrobial activity against Yersinia pestis KIM6-2082.1+ in PMHD medium after 26 hrs by spectrophotometric analysis; format: functional, organism-based
[11] = test system: HeLa; assay: Cytotoxicity against human HeLa cells at 10 uM after 24 hrs by ATPLite assay; format: cell-based
Summary of the method: (§3)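 HeLa cells in 96-well format, read with an ATPLite reagent-based viability assay. Cell–compound contact lasted 4 hr or 24 hr, and viability was expressed relative to untreated controls.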

[12] = test system: Yersinia pestis; assay: Bactericidal activity against Yersinia pestis KIM6-2082.1+ in PMHD medium at 2 times MIC after 3 days by colony counting; format: functional, organism-based
[13] = test system: HeLa; assay: Cytotoxicity against human HeLa cells at 7 uM after 24 hrs by ATPLite assay; format: cell-based; summary of the method: as §3
[14] = test system: HeLa; assay: Cytotoxicity against human HeLa cells at 0.2 uM after 24 hrs by ATPLite assay; format: cell-based; summary of the method: as §3
[15] = test system: Yersinia pestis; assay: Bacteriostatic activity against Yersinia pestis KIM6-2082.1+ in PMHD medium at 2 times MIC after 3 days by colony counting; format: functional, organism-based
[16] = test system: HeLa; assay: Cytotoxicity against human HeLa cells at 16 uM after 24 hrs by ATPLite assay; format: cell-based; summary of the method: as §3
[17] = test system: HeLa; assay: Cytotoxicity against human HeLa cells at 21 uM after 24 hrs by ATPLite assay; format: cell-based; summary of the method: as §3
[18] = test system: Mycobacterium tuberculosis; assay: Bactericidal activity against Mycobacterium tuberculosis H37Rv in GASTD medium at 4 times MIC after 30 days by colony counting; format: functional, organism-based; summary of the method: as §2
[19] = test system: Yersinia pestis; assay: Bacteriostatic activity against Yersinia pestis KIM6-2082.1+ in PMHD medium at MIC after 3 days by colony counting; format: functional, organism-based
[20] = test system: HeLa; assay: Cytotoxicity against human HeLa cells at 125 uM after 24 hrs by ATPLite assay relative to control; format: cell-based; summary of the method: as §3
[21] = test system: HeLa; assay: Cytotoxicity against human HeLa cells at 125 uM after 4 hrs by ATPLite assay; format: cell-based; summary of the method: as §3

| Structure (SMILES) | IC50 [1] | MIC90 [1] | Activity [2] | IC50 [3] | MIC90 [3] | Ratio [4] | Ratio IC50 [6] | Ratio IC50 [7] | Ratio [8] | IC50 [9] | MIC90 [9] | IC50 [10] | MIC90 [10] | Activity [12] | also measured |
| --- | --- | --- | --- | --- | --- | --- | --- | --- | --- | --- | --- | --- | --- | --- | --- |
| N=C(N)N1N=C(c2ccccc2O)C[C@H]1c1ccccc1O | 23 µM | 66 µM (≈ 19.6 µg/mL) | Active | 44 µM | 66 µM (≈ 19.6 µg/mL) | >1 | 1 | >9 | 1 | > 63 µM | > 63 µM | 7 µM | 42 µM (≈ 12.4 µg/mL) |  | Activity [5]: Active |
| CSC(=S)N/N=C(\C)c1ccccc1O | 4 µM | 9 µM (≈ 2.16 µg/mL) | Active | 4 µM | 10 µM (≈ 2.4 µg/mL) | 2 | 1 | >3 | 1 | 156 µM | 233 µM (≈ 56 µg/mL) | 61 µM | 116 µM (≈ 27.9 µg/mL) | Active | Activity [11]: Non-toxic; Activity [13]: Non-toxic |
| O=C(NO)N1CCN(C(=S)N/N=C/c2ccccc2O)CC1 | > 8 µM | > 8 µM |  | 20 µM | > 31 µM | >20 |  | >100 |  | > 4 µM | > 4 µM | 0.04 µM | 0.2 µM (≈ 0.0647 µg/mL) |  | Activity [14]: Non-toxic; Activity [15]: Active |
| N=C(NO)N1N=C(c2ccccc2O)C[C@H]1c1ccccc1O | 32 µM | > 125 µM | Active | 37 µM | 125 µM (≈ 39 µg/mL) | >1 | 1 | >4 | >1 | > 16 µM | > 16 µM | 4 µM | 16 µM (≈ 5 µg/mL) | Active | Activity [16]: Non-toxic; Activity [17]: Non-toxic |
| CSC(=S)N/N=C/c1ccccc1O | 2 µM | 6 µM (≈ 1.36 µg/mL) |  | 3 µM | 7 µM (≈ 1.58 µg/mL) | >4 | 1 | >15 | 1 | > 59 µM | > 59 µM | 4 µM | 15 µM (≈ 3.39 µg/mL) |  | Activity [11]: Non-toxic; Activity [18]: Active; Activity [13]: Non-toxic; Activity [15]: Active |
| CSC(=S)N/N=C/c1ccc(O)cc1 | 33 µM | 59 µM (≈ 13.4 µg/mL) | Active | 31 µM | 59 µM (≈ 13.4 µg/mL) |  | 1 | >2 | 1 | > 233 µM | > 233 µM | 137 µM | 388 µM (≈ 87.8 µg/mL) |  | Activity [19]: Active |
| N=C(NO)N1N=C(c2ccccc2O)C[C@H]1c1ccc(O)cc1 | 22 µM | 31 µM (≈ 9.68 µg/mL) | Active | 47 µM | 125 µM (≈ 39 µg/mL) | >3 | 0.5 | >13 | 0.2 | > 63 µM | > 63 µM | 5 µM | 21 µM (≈ 6.56 µg/mL) | Active | Activity [20]: 70%; Activity [21]: Non-toxic; Activity [16]: Non-toxic; Activity [17]: Non-toxic |
